Test results: ChEMBL document CHEMBL1268935, “3-O-arylmethylgalangin, a novel isostere for anti-HCV 1,3-diketoacids (DKAs)” (Bioorg Med Chem, 2010)
Each block holds one compound with its values, some of them ahead of it.

How the values were obtained:
[1] = Inhibition of HCV recombinant NS5B polymerase using [alpha32p]GTP after 30 mins by scintillation counting; set-up: species or system Hepacivirus hominis
Procedure, shortened: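 Recombinant NS5B primer/template-directed transcription in 30 mM Tris–HCl pH 7.2; compounds at various concentrations from 10% DMSO–water stocks, final DMSO 1%; stopped with 33 mM EDTA; products captured on DEAE filters, washed with 5% dibasic sodium phosphate, scintillation counted. IC50 estimated from primary cpm data, triplicate.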

[2] = tested on: Hepatitis C virus; assay: Antiviral activity against HCV genotype 1 harboring luc-ubi-neo fusion gene infected in human Huh7 cells assessed as inhibition of viral RNA replication after 4 days by luciferase assay; type: functional, organism-based, Hepacivirus hominis; conditions: genotype 1, Huh-7, 96 h
Procedure, shortened: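 Huh-5-2 cells (Huh-7 carrying a subgenomic genotype 1 HCV replicon with luc-ubi-neo fusion gene) were seeded at 5 × 10³/well in complete DMEM with G418 and held 24 h at 37 °C, 5% CO₂. Medium was refreshed with G418 and compounds added from DMSO stock, then incubated 4 days at 37 °C. Luciferase was read out, and EC₅₀ was taken as 50% inhibition of replicon RNA replication. Interferon α-2b at 10,000 units/well served as reference.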

[3] = Cytotoxicity against human HuH5.2 cells after 3 days by WST-1 assay; type: cell-based, Huh-5-2
Procedure, shortened: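 Huh-7-derived Huh-5-2 cells carrying subgenomic genotype 1 HCV replicon (luc-ubi-neo); 5 × 10³ cells/well seeded in complete DMEM with G418; serial compound dilutions in DMEM without G418 added 24 h after seeding; proliferation 3 days at 37 °C; cell number by WST-1. CC50 = concentration reducing cell proliferation by 50%.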

[4] = Selectivity index, ratio of CC50 for human HuH5.2 cells to EC50 for HCV genotype 1 harboring luc-ubi-neo fusion gene
Procedure, shortened: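 SI is CC₅₀/EC₅₀, both measured in Huh-5-2 replicon cells seeded at 5 × 10³/well. For CC₅₀, serial dilutions in complete DMEM without G418 were added 24 h after seeding, cells grew 3 days at 37 °C, and cell number was read by WST-1. EC₅₀ came from the 4-day replicon luciferase assay run with G418.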

Structure (SMILES): O=c1c(OCc2ccc([N+](=O)[O-])cc2)c(-c2ccccc2)oc2cc(O)cc(O)c12
IC50 [1]: > 50 µM
EC50 [2]: 7 µM
CC50 at 72 h [3]: 40 µM
Ratio CC50/EC50 [4]: 5.7

Structure (SMILES): COc1ccccc1COc1c(-c2ccccc2)oc2cc(O)cc(O)c2c1=O
IC50 [1]: > 50 µM
EC50 [2]: 28 µM
CC50 at 72 h [3]: 53 µM
Ratio CC50/EC50 [4]: 1.9

Structure (SMILES): N#Cc1ccccc1COc1c(-c2ccccc2)oc2cc(O)cc(O)c2c1=O
IC50 [1]: 11 µM
EC50 [2]: 5 µM
CC50 at 72 h [3]: > 100 µM

Structure (SMILES): O=c1c(OCc2ccccc2[N+](=O)[O-])c(-c2ccccc2)oc2cc(O)cc(O)c12
IC50 [1]: > 50 µM
EC50 [2]: 12 µM
CC50 at 72 h [3]: 51 µM
Ratio CC50/EC50 [4]: 4.3

Structure (SMILES): O=c1c(OCc2cccc(Br)c2)c(-c2ccccc2)oc2cc(O)cc(O)c12
IC50 [1]: 4.6 µM
EC50 [2]: 18 µM
CC50 at 72 h [3]: 15 µM
Ratio CC50/EC50 [4]: 0.8

Structure (SMILES): O=c1c(OCc2ccc(Cl)cc2)c(-c2ccccc2)oc2cc(O)cc(O)c12
IC50 [1]: 0.3 µM
EC50 [2]: 15 µM
CC50 at 72 h [3]: 36 µM
Ratio CC50/EC50 [4]: 2.4

Structure (SMILES): N#Cc1ccc(COc2c(-c3ccccc3)oc3cc(O)cc(O)c3c2=O)cc1
IC50 [1]: 1.3 µM
EC50 [2]: 10 µM
CC50 at 72 h [3]: 48 µM
Ratio CC50/EC50 [4]: 4.8

Structure (SMILES): N#Cc1cccc(COc2c(-c3ccccc3)oc3cc(O)cc(O)c3c2=O)c1
IC50 [1]: 0.2 µM
EC50 [2]: 36 µM
CC50 at 72 h [3]: 21 µM
Ratio CC50/EC50 [4]: 0.6

Structure (SMILES): O=c1c(OCc2ccccc2Br)c(-c2ccccc2)oc2cc(O)cc(O)c12
IC50 [1]: 10.5 µM
EC50 [2]: 9 µM
CC50 at 72 h [3]: 12 µM
Ratio CC50/EC50 [4]: 1.3

Structure (SMILES): Cc1ccccc1COc1c(-c2ccccc2)oc2cc(O)cc(O)c2c1=O
IC50 [1]: 7.2 µM
EC50 [2]: 34 µM
CC50 at 72 h [3]: 55 µM
Ratio CC50/EC50 [4]: 1.6

Structure (SMILES): O=c1c(OCc2cccc([N+](=O)[O-])c2)c(-c2ccccc2)oc2cc(O)cc(O)c12
IC50 [1]: 6.4 µM
EC50 [2]: 5 µM
CC50 at 72 h [3]: 31 µM
Ratio CC50/EC50 [4]: 6.2

Structure (SMILES): Cc1ccc(COc2c(-c3ccccc3)oc3cc(O)cc(O)c3c2=O)cc1
IC50 [1]: 45.2 µM
EC50 [2]: 14 µM
CC50 at 72 h [3]: 40 µM
Ratio CC50/EC50 [4]: 2.9

Structure (SMILES): COc1cccc(COc2c(-c3ccccc3)oc3cc(O)cc(O)c3c2=O)c1
IC50 [1]: 21 µM
EC50 [2]: 22 µM
CC50 at 72 h [3]: 28 µM

Structure (SMILES): Cc1cccc(COc2c(-c3ccccc3)oc3cc(O)cc(O)c3c2=O)c1
IC50 [1]: 30 µM
EC50 [2]: 28 µM
CC50 at 72 h [3]: 29 µM
Ratio CC50/EC50 [4]: 1

Structure (SMILES): O=c1c(OCc2cccc(Cl)c2)c(-c2ccccc2)oc2cc(O)cc(O)c12
IC50 [1]: 0.1 µM
EC50 [2]: 25 µM
CC50 at 72 h [3]: 46 µM
Ratio CC50/EC50 [4]: 1.8

IC50 [1]: 0.35 µM
Structure (SMILES): N#CCCCOc1ccccc1C(=O)/C=C(\O)C(=O)O

Structure (SMILES): O=c1c(OCc2ccccc2Cl)c(-c2ccccc2)oc2cc(O)cc(O)c12
IC50 [1]: > 50 µM
EC50 [2]: 38 µM
CC50 at 72 h [3]: > 100 µM

Structure (SMILES): COc1ccc(COc2c(-c3ccccc3)oc3cc(O)cc(O)c3c2=O)cc1
IC50 [1]: 29.5 µM
EC50 [2]: 10 µM
CC50 at 72 h [3]: 57 µM
Ratio CC50/EC50 [4]: 5.7

Structure (SMILES): O=c1c(OCc2ccc(Br)cc2)c(-c2ccccc2)oc2cc(O)cc(O)c12
IC50 [1]: 1.4 µM
EC50 [2]: 12 µM
CC50 at 72 h [3]: 2 µM
Ratio CC50/EC50 [4]: 0.2
